Published values gathered from unrelated publications.
Lines come from different studies, so protocols differ. Converted amounts (≈) assume the structure as drawn.
Organism: Enterococcus faecalis

| Compound | assay | system | conditions | endpoint | result |
| --- | --- | --- | --- | --- | --- |
| CC(C)C(C)CCCCCCCCCCCc1cc(O)cc(O)c1 (stereo not shown) | microbial growth | ATCC29212 | – | IC50 | 13.2 µM |
| CCCCCCCCCCCC(=O)NP(=O)(O)O | microbial growth | ATCC33186 | – | MIC | 200 mg/L (≈ 716 µM) |
| CCC(CCCCCCCCCCc1cc(O)cc(O)c1)C(C)C (stereo not shown) | microbial growth | ATCC29212 | – | IC50 | 9.23 µM |
| CC(C)(O/N=C(\C(=O)N[C@@H]1C(=O)N2C(C(=O)[O-])=C(C[n+]3ccccc3)CS[C@H]12)c1csc(N)n1)C(=O)O | microbial killing | – | drug-resistant strain, clinical isolate | MBC | > 128 mg/L |
| CCCCCCCCCCCCCCCC(=O)NS(=O)(=O)OC1CCOCC1 | microbial growth, broth dilution | ATCC33186 | – | MIC | 25 mg/L (≈ 59.6 µM) |
| COc1ccc(OS(=O)(=O)NC(=O)CCCCc2ccccc2)cc1 | microbial growth | ATCC33186 | – | MIC | > 200 mg/L |
| CC1(C)S[C@@H]2[C@H](NC(=O)[C@H](N)c3ccccc3)C(=O)N2[C@H]1C(=O)O | microbial growth, well diffusion | ATCC29212 | 60000 µg/mL | inhibition zone | 26 mm |
| CCCCCCCC(=O)CP(=O)(O)O | microbial growth | ATCC33186 | – | MIC | > 200 mg/L |
| CCCCCCCCCCCCCCCC(=O)NS(=O)(=O)Oc1ccc(C)cc1 | microbial growth, broth dilution | ATCC33186 | – | MIC | 12.5 mg/L (≈ 29.4 µM) |
| CC(C)CCCCCCCCCCCCCCCc1cc(O)cc(O)c1 | microbial growth | ATCC29212 | – | IC50 | 15.3 µM |
| CCCCCCCCCCCCCCCC(=O)CP(=O)(O)O | microbial growth | ATCC33186 | – | MIC | 12.5 mg/L (≈ 37.4 µM) |
| CCCCCCCCCCCCCCCC(=O)NS(=O)(=O)OC1CCN(C(=O)OC(C)(C)C)CC1 | microbial growth, broth dilution | ATCC33186 | – | MIC | 25 mg/L (≈ 48.2 µM) |
| ONCc1cc(F)cc(F)c1 | microbial growth | ATCC19433 | 8 h | MIC50 | < 80 mg/L |
